Only some compounds are listed: those with a hit (about 1.9% of all), similar ones and a draw of the others.
Tb hexokinase: blocks Trypanosoma brucei hexokinase 1 activity. recombinant TbHK1, G6PDH-coupled NADH A340. inhibition, % at 10 µM. 0.11% of 220,000 active. AID 1430;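 active = inhibition of 50% or more in the single-dose primary screen; inactive = inhibition below 50%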
Runt-CBFb FRET: blocks binding of human RUNX1 Runt domain to CBFb. 0.46% of 220,000 active. AID 1496. inhibition, % at 20 µM. Cerulean-Runt/Venus-CBFb FRET ratio 530/480, 1 h. Q01196+Q13951;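 active = inhibition over about 50% at 20 µM in the single-dose screen, limit read from the data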;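 also: 0% = DMSO wells and 100% = excess unlabeled CBFb competitor control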
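Measured by: fluorescence energy transfer, 422 nm excitation, 530/480 nm emission; test system: Cerulean-tagged RUNX1 Runt domain (FRET donor) fusion protein; buffer or medium: Tris pH 7.5 buffer with BSA; compound: one dose, 20 µM compound, 1% DMSO; times: two 1 h room-temperature incubations shielded from light; benchmarks: unlabeled CBFb 5 µM, positive control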
RanGTP-Impb inh: inhibitors of RanGTP-importin-beta interaction, primary screen, biochemical, FRET, CFP-Ran, YFP-importin-beta, homogeneous. AID 2216. 1.1% of 300,000 active. inhibition, % (concentration not given with the values). cell-free CFP-Ran/YFP-importin-beta FRET ratio;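 active = more than half of the replicate wells show a fall in the fluorescence ratio signal beyond about 16%, limit read from the data, passing the limit was not always enough; inconclusive = exactly half of the replicate wells pass the set limit; inactive = fewer than half of replicates pass the limit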;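 also: 0% = DMSO wells and 100% = Ran loaded with GDP instead of GTP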
Hck-Nef inh: inhibitors of human Hck kinase activated by Nef. Recombinant Hck-YEEI plus Nef, Z-Lyte FRET kinase assay. inhibition, % at 20 µM. AID 463187. 0.68% of 220,000 active;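 active = Hck-Nef kinase inhibition above about 50%, limit read from the data; inactive = inhibition below that limit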;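 also: 0% = DMSO with Hck plus Nef and 100% = Hck alone without Nef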
Target sequence (P08631 whole entry, looked up): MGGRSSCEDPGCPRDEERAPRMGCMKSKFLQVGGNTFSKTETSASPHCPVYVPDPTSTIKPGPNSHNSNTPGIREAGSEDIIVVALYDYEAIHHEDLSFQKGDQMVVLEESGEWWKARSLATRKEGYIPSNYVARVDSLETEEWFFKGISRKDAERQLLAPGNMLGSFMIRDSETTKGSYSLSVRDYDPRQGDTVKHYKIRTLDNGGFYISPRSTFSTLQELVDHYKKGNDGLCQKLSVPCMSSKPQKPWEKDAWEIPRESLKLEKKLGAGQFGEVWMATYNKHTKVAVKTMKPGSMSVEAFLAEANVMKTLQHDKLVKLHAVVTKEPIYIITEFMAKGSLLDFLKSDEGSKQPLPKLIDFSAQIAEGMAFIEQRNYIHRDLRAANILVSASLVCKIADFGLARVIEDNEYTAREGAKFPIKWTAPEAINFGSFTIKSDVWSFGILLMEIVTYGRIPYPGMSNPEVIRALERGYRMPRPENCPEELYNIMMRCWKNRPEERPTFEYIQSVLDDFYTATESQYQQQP
Runt-SMMHC FRET: inhibitors of human RUNX1 Runt domain binding to CBFb-SMMHC. AID 1434. 0.74% of 220,000 active. inhibition, % at 20 µM. Cerulean-Runt/Venus-CBFb-SMMHC FRET ratio 530/480, 1 h. Q01196+Q13951;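 active = mean inhibition across duplicate retests at 20 µM reaching about 50%, limit read from the data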;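 also: 0% = DMSO wells and 100% = wells with excess untagged CBFb-SMMHC; inhibitors lower the FRET ratio by blocking Runt binding to CBFb-SMMHC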
Hck-Nef confirm: confirmation of Hck-Nef kinase inhibitors; shares compounds with Hck-Nef inh; Recombinant Hck-YEEI:Nef, Z-Lyte FRET kinase assay; calls only at 10 µM; 28% of 1,300 active;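 active = average inhibition of at least 50%, with Z-scores no higher than 3 in both the phospho-tyrosine peptide and fluorescence counterscreens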
Active calls of the source: *; i = inactive; ? = inconclusive; nt = no result shown; + = active, no number.

SMILES	Tb hexokinase	Runt-CBFb FRET	RanGTP-Impb inh	Hck-Nef inh	Runt-SMMHC FRET	others
Cn1nc(Oc2ncc(C(F)(F)F)cc2Cl)cc1C(F)(F)F	-1	1	?	54*	-2	Hck-Nef confirm=i
CC(C)(C)c1ccc(C(=O)NCC(=O)N/N=C/c2ccccc2OCC(=O)O)cc1	-11	-3	1	18	-2
Cc1cccn2c(=O)c(/C=C(\C#N)C(N)=O)c(N3CCN(c4ccccc4)CC3)nc12	nt	nt	5	nt	nt
Cc1nn(-c2ccccc2)c2c1C(c1ccc(F)cc1F)C(C#N)=C(N)O2 (stereo not drawn)	-6	-2	-3	0	0
CC(=O)c1cccc(NC(=O)COc2ccc3oc(=O)cc(C)c3c2)c1	nt	nt	1	nt	nt
COC(C(=O)Nc1c(F)cccc1F)c1ccccc1 (stereo not drawn)	-3	0	0	11	2
Cc1c(NC(=S)N/N=C/c2ccc(N(C)C)cc2)c(=O)n(-c2ccccc2)n1C	-46	24	8	42	62*
O=C(NC1CC1)c1cc(-c2ccco2)nc2ccccc12	-8	22	-5	72*	1	Hck-Nef confirm=+
COc1ccc(C(=O)NC2CCCCC2)cc1OC1CCN(C(C)C)CC1	nt	nt	0	nt	nt
Cc1ccc(N=Nc2c(C)[nH]n(C(N)=S)c2=O)cc1	0	-2	0	-33	-2
Cc1ccc(N2CC(C(=O)Nc3ccc(C)c(S(=O)(=O)N(C)C)c3)CC2=O)cc1 (stereo not drawn)	8	-3	-3	19	-1
C=C1CCc2c([nH]c3ccc(OCC(C)C)cc23)C1=O	nt	nt	0	nt	nt
Clc1cnc(N/N=C/c2cccs2)c(Cl)c1	-30	-1	-4	1	2
CCOc1ccc(NC(=O)CCC(=O)N/N=C(\C)c2cccs2)cc1	nt	nt	4	nt	nt
COCCCn1c(=NC(=O)c2ccccc2)c(C#N)cc2c(=O)n3cccc(C)c3nc21	-5	24	49*	82*	88*	Hck-Nef confirm=i
COc1cc(C2C(C#N)=C(N)Oc3cc(C)n(CC4CCCO4)c(=O)c32)cc2c1OCO2 (stereo not drawn)	4	1	-4	0	-1
N#Cc1c(-c2ccncc2)c2c([nH]c1=O)-c1ccccc1OC2	-9	11	56*	70*	nt	Hck-Nef confirm=i
O=C(OCC(=O)N1CCN(C(=O)c2ccco2)CC1)c1cc(-c2ccco2)nc2ccccc12	-7	3	-4	6	-11
CCCS/C(N)=N/N=C/c1cc(C)ccc1O	-35	1	3	55*	1	Hck-Nef confirm=+
COc1ccc(CC(=O)NNC(=O)c2cc(C)oc2C)cc1OC	nt	nt	1	nt	nt
Cc1ccc(S(=O)(=O)c2c(COC(=O)c3ccccc3Cl)c(-c3ccccc3)nn2C)cc1	-4	0	4	-2	-3
CC(C)(C)c1cc(=O)n2[nH]c(N)nc2n1	-5	0	-1	18	-2
COc1c(O)cc2oc(-c3ccc(O)cc3)cc(=O)c2c1O	-35	3	13	91*	1	Hck-Nef confirm=+
COc1ccc(C(=O)N(Cc2ccco2)C(C(=O)NC2CCCC2)c2ccc(O)cc2)cc1OC (stereo not drawn)	7	2	nt	-1	-2
CC1CCN(C(=O)CNC(=O)c2cccc(OC(F)F)c2)CC1	-6	nt	1	-3	1
CC(=O)N1CCN(C2=NC(=O)/C(=C/c3ccc(OS(=O)(=O)c4ccccc4)cc3)S2)CC1	nt	nt	5	nt	nt
COc1ccc(-c2c(NC(C)=O)n(C)c3ccccc3c2=O)cc1	-34	0	0	-1	3
Cc1ccc(NC(=O)CCC(=O)N/N=C/c2coc3ccccc3c2=O)cc1	1	-4	?	64*	-2	Hck-Nef confirm=+
CC(C)(C)SCCNC(=O)c1ccccc1	-4	1	4	54*	1	Hck-Nef confirm=i

Screens as filed in PubChem BioAssay.
